Data reported in ChEMBL document CHEMBL3124820, “Design, synthesis and biological evaluation of hetero-aromatic moieties substituted pyrrole-2-carbonitrile derivatives as dipeptidyl peptidase IV inhibitors” (Eur J Med Chem, 2014).
Values belong to the molecule of their own block, whether it stands above or below them.

Experiments:
Cytochrome P450 3A4 = Cytochrome P450 3A4 (Homo sapiens, UniProt P08684); assay: Inhibition of CYP3A4 (unknown origin); format: ADME
[1] = AUC (0 to infinity) in Sprague-Dawley rat at 20 mg/kg, po; format: ADME, organism-based; design: time infinity, dose 20 mg/kg, route oral; conditions: plasma
In short: (§1)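 Sprague-Dawley rats were dosed orally or intravenously, and blood was sampled after dosing. Plasma was separated by centrifugation and deproteinized with methanol containing an internal standard. The supernatant was diluted with methanol, centrifuged again and quantified by LC/MS/MS.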

[2] = Cmax in Sprague-Dawley rat at 5 mg/kg, iv; format: ADME, organism-based; design: dose 5 mg/kg, route intravenous; conditions: in vivo; in short: as §1
[3] = Tmax in Sprague-Dawley rat at 5 mg/kg, iv; format: ADME, organism-based; design: dose 5 mg/kg, route intravenous; conditions: in vivo; in short: as §1
[4] = Half life in Sprague-Dawley rat at 20 mg/kg, po; format: ADME, organism-based; design: dose 20 mg/kg, route oral; conditions: in vivo; in short: as §1
CYP2C9 = CYP2C9 (Homo sapiens, UniProt P11712); assay: Inhibition of CYP2C9 (unknown origin) at 100 uM relative to control; format: ADME
[5] = Cmax in Sprague-Dawley rat at 20 mg/kg, po; format: ADME, organism-based; design: dose 20 mg/kg, route oral; conditions: in vivo; in short: as §1
[6] = AUC (0 to t) in Sprague-Dawley rat at 5 mg/kg, iv; format: ADME, organism-based; design: dose 5 mg/kg, route intravenous; conditions: plasma; in short: as §1
[7] = AUC (0 to infinity) in Sprague-Dawley rat at 5 mg/kg, iv; format: ADME, organism-based; design: time infinity, dose 5 mg/kg, route intravenous; conditions: plasma; in short: as §1
Mus musculus [8] = assay: Antidiabetic activity in ICR mouse assessed as decrease in blood glucose AUC (0 to 120 mins) at 15 mg/kg administered for 30 mins prior to glucose challenge measured after 4 hrs by OGTT relative to vehicle-treated control; format: functional; design: scale not given: the % may be the effect or the level left
In short: (§2)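 ICR mice were fasted 16 h and given one dose in 0.5% methylcellulose vehicle (10 mL/kg). An oral glucose load of 2.5 g/kg followed; methods state 30 min after dosing, the figure legend 4 h.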

[9] = Tmax in Sprague-Dawley rat at 20 mg/kg, po; format: ADME, organism-based; design: dose 20 mg/kg, route oral; conditions: in vivo; in short: as §1
[10] = Half life in Sprague-Dawley rat at 5 mg/kg, iv; format: ADME, organism-based; design: dose 5 mg/kg, route intravenous; conditions: in vivo; in short: as §1
[11] = Mean residence time in Sprague-Dawley rat at 20 mg/kg, po; format: ADME, organism-based; design: dose 20 mg/kg, route oral; conditions: in vivo; in short: as §1
[12] = Mean residence time in Sprague-Dawley rat at 5 mg/kg, iv; format: ADME, organism-based; design: dose 5 mg/kg, route intravenous; conditions: in vivo; in short: as §1
[13] = AUC (0 to t) in Sprague-Dawley rat at 20 mg/kg, po; format: ADME, organism-based; design: dose 20 mg/kg, route oral; conditions: plasma; in short: as §1
[14] = Oral bioavailability in Sprague-Dawley rat at 20 mg/kg; format: ADME, organism-based; conditions: in vivo; in short: as §1
Mus musculus [15] = assay: Antidiabetic activity in ICR mouse assessed as decrease in blood glucose AUC (0 to 120 mins) administered for 30 mins prior to glucose challenge measured after 4 hrs by OGTT; format: functional, organism-based
In short: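 ICR mice fasted 16 h, then given a single dose of 15 or 50 mg/kg; vehicle 0.5% methylcellulose (10 mL/kg), LAF237 30 mg/kg as positive control. Oral glucose 2.5 g/kg given 30 min after dosing (legend says 4 h). Blood glucose read at 0, 15, 30, 60, 90, 120 min for AUC0–120. Mean ± SE, n = 10; Student's t-test.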

[16] = Apparent clearance in Sprague-Dawley rat at 5 mg/kg, iv; format: ADME, organism-based; design: dose 5 mg/kg, route intravenous; conditions: in vivo, read-out: CL(app) (converted); in short: as §1
Mus musculus [17] = assay: Antidiabetic activity in ICR mouse assessed as decrease in blood glucose AUC (0 to 120 mins) at 50 mg/kg administered for 30 mins prior to glucose challenge measured after 4 hrs by OGTT relative to vehicle-treated control; format: functional; design: scale not given: the % may be the effect or the level left; in short: as §2
Mus musculus [18] = assay: Antidiabetic activity in C57BKS db/db mouse assessed as blood glucose level at 15 mg/kg/day administered for 5 weeks followed by glucose challenge at 6 hrs starvation of post last dose measured immediately by OGTT (reference value: 25 +/- 1.2 mmol/L); format: functional
In short: (§3)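 C57BKS db/db mice received 5, 15 or 50 mg/kg/day for 5 weeks. Vehicle was 0.5% methylcellulose at 10 mL/kg/day. In week 5, mice were fasted 6 h and given an oral glucose load of 1.5 g/kg, then blood glucose was recorded over the glucose tolerance test. Data are mean ± SE, compared with Student's t-test.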

Mus musculus [19] = assay: Antidiabetic activity in ICR mouse assessed as decrease in blood glucose AUC (0 to 120 mins) at 30 mg/kg administered for 30 mins prior to glucose challenge measured after 4 hrs by OGTT relative to vehicle-treated control; format: functional; design: scale not given: the % may be the effect or the level left; in short: as §2
Mus musculus [20] = assay: Antidiabetic activity in C57BKS db/db mouse assessed as blood glucose level at 15 mg/kg/day administered for 5 weeks followed by glucose challenge at 6 hrs starvation of post last dose measured at 30 mins by OGTT (reference value: 46.6 +/- 2.2 mmol/L); format: functional; in short: as §3
Mus musculus [21] = assay: Antidiabetic activity in C57BKS db/db mouse assessed as blood glucose level at 15 mg/kg/day administered for 5 weeks followed by glucose challenge at 6 hrs starvation of post last dose measured at 120 mins by OGTT (reference value: 28.1 +/- 1.3 mmol/L); format: functional; in short: as §3
Mus musculus [22] = assay: Antidiabetic activity in C57BKS db/db mouse assessed as blood glucose level at 15 mg/kg/day administered for 5 weeks followed by glucose challenge at 6 hrs starvation of post last dose measured at 60 mins by OGTT (reference value: 30.2 +/- 1.5 mmol/L); format: functional; in short: as §3
Mus musculus [23] = assay: Antidiabetic activity in C57BKS db/db mouse assessed as blood glucose level at 15 mg/kg/day administered for 5 weeks followed by glucose challenge at 6 hrs starvation of post last dose measured at 90 mins by OGTT (reference value: 27.2 +/- 1.3 mmol/L); format: functional; in short: as §3
Dipeptidyl peptidase 8 = Dipeptidyl peptidase 8 (Homo sapiens, UniProt Q6V1X1); assay: Inhibition of recombinant his6-tagged DPP8 (unknown origin) expressed in baculovirus expression system using Ala-pro-AMC as substrate by fluorometric analysis
Dipeptidyl peptidase 9 = Dipeptidyl peptidase 9 (Homo sapiens, UniProt Q86TI2); assay: Inhibition of recombinant his6-tagged DPP9 (unknown origin) expressed in baculovirus expression system using Ala-pro-AMC as substrate by fluorometric analysis
Chain of Dipeptidyl peptidase 9 (Q86TI2 whole entry): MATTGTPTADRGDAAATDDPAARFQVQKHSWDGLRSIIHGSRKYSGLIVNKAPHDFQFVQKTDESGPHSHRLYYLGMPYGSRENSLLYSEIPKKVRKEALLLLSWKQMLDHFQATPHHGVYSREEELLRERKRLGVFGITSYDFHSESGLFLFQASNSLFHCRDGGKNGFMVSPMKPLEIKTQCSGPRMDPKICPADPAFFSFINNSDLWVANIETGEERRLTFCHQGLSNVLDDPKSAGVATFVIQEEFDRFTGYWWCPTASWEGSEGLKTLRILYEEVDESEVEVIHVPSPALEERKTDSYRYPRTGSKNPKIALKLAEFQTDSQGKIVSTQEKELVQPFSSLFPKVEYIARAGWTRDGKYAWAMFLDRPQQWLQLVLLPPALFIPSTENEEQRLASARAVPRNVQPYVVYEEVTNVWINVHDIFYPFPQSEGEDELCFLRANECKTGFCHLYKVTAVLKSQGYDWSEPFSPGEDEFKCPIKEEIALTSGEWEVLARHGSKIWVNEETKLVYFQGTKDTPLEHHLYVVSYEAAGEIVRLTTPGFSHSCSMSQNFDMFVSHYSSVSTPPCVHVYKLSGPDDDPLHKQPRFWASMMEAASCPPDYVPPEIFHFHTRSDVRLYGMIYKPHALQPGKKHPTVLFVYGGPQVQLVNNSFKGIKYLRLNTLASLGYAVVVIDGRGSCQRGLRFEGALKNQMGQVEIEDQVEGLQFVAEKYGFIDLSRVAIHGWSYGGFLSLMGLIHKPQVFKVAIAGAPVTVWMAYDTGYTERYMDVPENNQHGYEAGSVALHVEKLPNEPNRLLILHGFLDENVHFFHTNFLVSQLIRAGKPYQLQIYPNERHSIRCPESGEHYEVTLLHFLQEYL

Chain of Dipeptidyl peptidase 8 (Q6V1X1 whole entry): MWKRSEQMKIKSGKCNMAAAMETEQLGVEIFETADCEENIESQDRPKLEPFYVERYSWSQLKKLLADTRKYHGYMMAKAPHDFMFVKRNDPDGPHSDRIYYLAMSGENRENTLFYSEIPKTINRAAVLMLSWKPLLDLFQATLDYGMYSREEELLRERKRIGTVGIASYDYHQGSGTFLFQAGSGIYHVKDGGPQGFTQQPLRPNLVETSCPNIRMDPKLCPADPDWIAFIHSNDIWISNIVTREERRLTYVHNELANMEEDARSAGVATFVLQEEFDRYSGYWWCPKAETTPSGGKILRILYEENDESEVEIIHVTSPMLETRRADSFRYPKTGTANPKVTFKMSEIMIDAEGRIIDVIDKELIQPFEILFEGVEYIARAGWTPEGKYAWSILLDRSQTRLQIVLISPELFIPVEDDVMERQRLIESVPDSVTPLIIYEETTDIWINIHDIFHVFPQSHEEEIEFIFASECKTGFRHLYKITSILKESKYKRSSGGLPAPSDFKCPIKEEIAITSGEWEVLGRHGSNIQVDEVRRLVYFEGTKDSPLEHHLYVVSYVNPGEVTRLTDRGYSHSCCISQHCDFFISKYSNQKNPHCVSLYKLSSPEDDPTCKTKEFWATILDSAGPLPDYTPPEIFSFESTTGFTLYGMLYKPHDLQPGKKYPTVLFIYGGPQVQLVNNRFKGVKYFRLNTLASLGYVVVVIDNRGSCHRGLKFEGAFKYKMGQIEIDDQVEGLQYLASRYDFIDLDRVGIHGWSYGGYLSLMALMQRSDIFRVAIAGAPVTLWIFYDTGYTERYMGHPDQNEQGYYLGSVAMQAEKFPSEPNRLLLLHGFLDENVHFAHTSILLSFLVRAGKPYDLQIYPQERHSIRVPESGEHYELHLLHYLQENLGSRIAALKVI
Chain of Cytochrome P450 3A4 (P08684 whole entry): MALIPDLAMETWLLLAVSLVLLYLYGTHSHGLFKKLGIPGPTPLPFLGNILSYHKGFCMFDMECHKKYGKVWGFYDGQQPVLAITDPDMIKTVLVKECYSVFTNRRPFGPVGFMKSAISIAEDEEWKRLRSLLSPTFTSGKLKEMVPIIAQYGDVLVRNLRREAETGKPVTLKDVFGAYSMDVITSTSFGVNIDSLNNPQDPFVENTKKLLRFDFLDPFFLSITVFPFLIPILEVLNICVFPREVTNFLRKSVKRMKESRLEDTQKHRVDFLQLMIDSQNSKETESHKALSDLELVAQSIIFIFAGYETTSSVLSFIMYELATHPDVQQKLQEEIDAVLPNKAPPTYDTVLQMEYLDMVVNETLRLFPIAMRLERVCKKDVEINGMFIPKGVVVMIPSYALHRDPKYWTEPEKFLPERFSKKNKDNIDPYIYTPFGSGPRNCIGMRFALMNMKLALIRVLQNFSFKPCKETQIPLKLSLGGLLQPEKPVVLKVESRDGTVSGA
Chain of CYP2C9 (P11712 whole entry): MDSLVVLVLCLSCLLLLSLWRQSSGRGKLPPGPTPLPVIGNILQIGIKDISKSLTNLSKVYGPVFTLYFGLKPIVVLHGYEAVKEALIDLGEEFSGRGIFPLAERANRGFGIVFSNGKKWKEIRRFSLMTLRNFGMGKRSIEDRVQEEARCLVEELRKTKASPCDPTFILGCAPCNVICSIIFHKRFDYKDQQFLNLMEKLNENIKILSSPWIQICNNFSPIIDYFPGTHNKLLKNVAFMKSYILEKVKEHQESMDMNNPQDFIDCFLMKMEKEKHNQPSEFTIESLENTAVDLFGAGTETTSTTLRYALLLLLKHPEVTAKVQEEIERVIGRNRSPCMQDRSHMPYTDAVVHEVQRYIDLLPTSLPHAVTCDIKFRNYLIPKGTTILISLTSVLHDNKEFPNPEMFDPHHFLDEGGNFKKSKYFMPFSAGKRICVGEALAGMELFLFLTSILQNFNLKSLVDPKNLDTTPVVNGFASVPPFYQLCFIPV

- IC50 (Cytochrome P450 3A4): 2200 nM
- AUC(0-inf) [1]: 1580 ng·h/mL
- Cmax [2]: 2030 ng/mL
- Tmax [3]: 18 min
- half-life [4]: 218 min
- inhibition at 100 µM (CYP2C9): -20.3%
- Cmax [5]: 2200 ng/mL
- AUC(0-t) [6]: 1920 ng·h/mL
- AUC(0-inf) [7]: 1920 ng·h/mL
- Tmax [9]: 18 min
- half-life [10]: 37.8 min
- MRT [11]: 3.15 h
- MRT [12]: 33 min
- AUC(0-t) [13]: 1290 ng·h/mL
- bioavailability [14]: 16.8%
- clearance [16]: 43.5 mL/min/kg
SMILES: N#C[C@@H]1C[C@H](F)CN1C(=O)[C@@H](N)Cc1cc2c(cc1Br)OCO2
- Activity (Mus musculus [8]): 12.2%
- Activity (Mus musculus [15]): Dose-dependent effect
- Activity (Mus musculus [17]): 23.6%

SMILES: N#C[C@@H]1CCCN1C(=O)CNC12CC3CC(CC(O)(C3)C1)C2 [VILDAGLIPTIN]
- Activity (Mus musculus [18]): 17.9 mmol/L
- Activity (Mus musculus [19]): 19.9%
- Activity (Mus musculus [20]): 31.3 mmol/L
- Activity (Mus musculus [21]): 21.4 mmol/L
- Activity (Mus musculus [22]): 21 mmol/L
- Activity (Mus musculus [23]): 20.7 mmol/L

- IC50 (Dipeptidyl peptidase 8): 125 µM
- IC50 (Dipeptidyl peptidase 9): 144 µM
SMILES: N#C[C@@H]1CCCN1C(=O)[C@@H](N)Cc1ccccn1
